Values joined by “and” are separate entries in the source; they are usually repeats but may differ in a detail not shown here. Equal values may be shown once.
How the values were obtained:
MNV^CW3 [1] = test: Cell viability-based anti-MNV screening in MNV^CW3-infected BV2 cells; set-up: species or system murine norovirus; conditions: MNV^CW3 infection, 40 μg/mL compound, 24 h, DMSO control about 2.7%
Outline: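 BV2 cells plated at 10,000/well 16–18 h before infection with MNV^CW3 at MOI 0.25 for 1 h. Medium then replaced with 40 μg/mL compound or DMSO vehicle. Viability read after 24 h as ATP level by luminescence kit. At least 3 biological repeats.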

MNV^CW3 [2] = test: MNV viral genome copies quantification; assay type: cell-based, murine norovirus; conditions: BV2 cells, 40 μg/mL (97 μM), 24 h treatment
MNV^CW3 [3] = test: MNV plaque assay; assay type: cell-based, murine norovirus; conditions: BV2 cells, 97 μM, 24 h
Outline: (§1)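 Infected cells harvested at 24 hpi and frozen at −80 °C. RAW264.7 monolayers seeded at 1.8 × 10^6 cells/well; 16 h later, tenfold serial lysate dilutions applied for 1 h with rocking. Overlay of MEM, 10% FBS, 2 mM L-glutamine, 10 mM HEPES and 1% methylcellulose, incubated 2 days. Plaques stained with 0.2% crystal violet in 20% ethanol.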

Cytotoxicity [4] = assay type: cell-based; conditions: mouse, BV2 cells
MNV^CW3 [5] = test: Cell viability of MNV^CW3-infected RAW264.7 cells; assay type: cell-based, murine norovirus; conditions: RAW264.7 cells after MNV^CW3 infection, 24 h
MNV^CW3 [6] = test: MNV viral genome copies quantification; assay type: cell-based, murine norovirus; conditions: RAW264.7 cells, 40 μg/mL, 24 h
MNV^CW3 [7] = test: MNV plaque assay; assay type: cell-based, murine norovirus; conditions: RAW264.7 cells, 40 μg/mL, 24 h
Outline: as §1

Cytotoxicity [8] = assay type: cell-based; conditions: mouse, RAW264.7 cells
MNV^CR6 = MNV^CR6 replication in cell culture; assay type: cell-based, murine norovirus; conditions: BV2 and RAW264.7 cells
MNV^CW3 RdRp = target: T1, MNV^CW3 RdRp (Norovirus, UniProt Q80J95); test: RdRp inhibition assay; assay type: biochemical, murine norovirus
T1 sequence (Q80J95 1178-1687 limits assumed): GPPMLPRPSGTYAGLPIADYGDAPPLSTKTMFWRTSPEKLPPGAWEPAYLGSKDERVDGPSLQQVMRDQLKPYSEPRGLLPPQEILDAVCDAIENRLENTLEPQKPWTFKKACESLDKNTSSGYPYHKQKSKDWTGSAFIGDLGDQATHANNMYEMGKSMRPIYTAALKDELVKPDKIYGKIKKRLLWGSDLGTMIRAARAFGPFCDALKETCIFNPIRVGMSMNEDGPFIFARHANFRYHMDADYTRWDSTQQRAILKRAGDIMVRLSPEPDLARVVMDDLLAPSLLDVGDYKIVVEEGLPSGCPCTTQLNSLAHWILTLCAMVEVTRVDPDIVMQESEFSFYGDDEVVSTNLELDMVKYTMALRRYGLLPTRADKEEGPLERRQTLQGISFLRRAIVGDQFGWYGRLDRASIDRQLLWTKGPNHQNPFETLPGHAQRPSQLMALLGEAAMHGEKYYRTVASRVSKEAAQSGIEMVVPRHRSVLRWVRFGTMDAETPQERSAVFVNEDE
Outline: (§2)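 MNV^CW3 RdRp (GST-tagged) or HNV GII.4 Sydney/2006 RdRp (His-tagged) expressed in E. coli BL21(DE3) and affinity-purified. Enzyme preincubated with compound 10 min at 30 °C in 10 mM PBS pH 7.5, 2.5 mM MnCl2, 5 mM DTT. Poly(C) and GTP then added (final 2.8 μM enzyme, 40 μg/mL poly(C), 25 μM GTP), 30 min at 30 °C. EDTA stop; dsRNA by PicoGreen (ex 480/em 520 nm); normalized to 0.5% DMSO vehicle.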

HNV RdRp = target: T2, HNV RdRp (Norovirus Hu/GII.4/Sydney348/97O/AU, UniProt Q2N379); test: RdRp inhibition assay; assay type: biochemical, human norovirus (G II 0.4/Sydney/2006)
T2 sequence (Q2N379 1-510): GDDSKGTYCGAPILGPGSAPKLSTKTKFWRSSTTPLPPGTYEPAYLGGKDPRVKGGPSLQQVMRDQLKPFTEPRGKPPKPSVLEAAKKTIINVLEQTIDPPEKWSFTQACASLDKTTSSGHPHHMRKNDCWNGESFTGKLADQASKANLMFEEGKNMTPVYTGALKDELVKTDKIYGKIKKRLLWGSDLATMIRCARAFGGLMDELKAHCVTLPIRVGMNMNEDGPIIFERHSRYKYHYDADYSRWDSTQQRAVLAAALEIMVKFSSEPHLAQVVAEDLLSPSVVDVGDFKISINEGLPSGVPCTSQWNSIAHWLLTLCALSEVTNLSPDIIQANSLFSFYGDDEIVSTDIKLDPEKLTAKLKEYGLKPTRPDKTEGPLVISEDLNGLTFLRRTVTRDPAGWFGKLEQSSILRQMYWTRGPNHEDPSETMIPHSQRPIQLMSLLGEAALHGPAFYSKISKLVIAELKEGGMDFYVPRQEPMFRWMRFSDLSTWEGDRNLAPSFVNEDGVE
Outline: as §2

MNV RdRp = target: T3, MNV RdRp (Norovirus, UniProt Q80J95); test: Size-exclusion chromatography of MNV RdRp with or without compound; set-up: species or system murine norovirus; conditions: 60 μM compound
T3 sequence (Q80J95 1178-1687 limits assumed): T1 sequence (Q80J95 1178-1687 limits assumed)
Outline: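 Purified RdRp, with or without 60 μM compound, run on a Superose 6 10/300 GL gel-filtration column equilibrated in 20 mM Tris-HCl pH 8.0, 150 mM NaCl, at 0.4 mL/min.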

N#Cc1c(-c2ccccc2O)nc(SCC(=O)Nc2cc(F)cc(F)c2)[nH]c1=O [Co-29, 2-((5-cyano-4-(2-hydroxyphenyl)-6-oxo-1,6-dihydropyrimidin-2-yl)thio)-N-(3,5-difluorophenyl)acetamide]
cell viability (ratio of live cells) (MNV^CW3 [1]): 36.9% | decrease of MNV^CW3 RNA level vs DMSO vehicle control (MNV^CW3 [2]): more than 2 Log10-fold | formation of MNV^CW3 plaques (viral titer) (MNV^CW3 [3]): dramatically inhibited | CC50 (Cytotoxicity [4]): ~52.2 µg/mL and ~126 µM | concentration of maximum effectiveness (cell viability) (MNV^CW3 [5]): 40 µg/mL | MNV^CW3 genome copy number (MNV^CW3 [6]): decreased | MNV^CW3 viral titers (MNV^CW3 [7]): decreased | CC50 (Cytotoxicity [8]): 105 µM | cell viability after MNV^CR6 infection (MNV^CR6): increased cell viability | MNV^CR6 plaque numbers (MNV^CR6; 97 μM): decreased plaque numbers | MNV^CR6 viral genome copies (MNV^CR6; 97 μM (40 μg/mL)): low levels of viral genome copies | IC50 (MNV^CW3 RdRp): 32 µM | inhibition of MNV^CW3 RdRp (MNV^CW3 RdRp; 35 μM RdRp in the reaction system, vs vehicle (0.5% DMSO), 4 μL of 100 μM compound (4 μM Co-29 final)): > 75% | IC50 (HNV RdRp): 36.6 µM | inhibition of HNV RdRp (HNV RdRp; same assay, normalized to DMSO vehicle control): more than 70% | main SEC peak formed by the protein when compound added (aggregation check) (MNV RdRp): did not change

C[C@@]1(O)[C@H](O)[C@@H](CO)O[C@H]1n1ccc(N)nc1=O [Compound 2CMC, 2′-C-methyl-cytidine, reference compound]
MNV^CW3 genome copy number (MNV^CW3 [6]): decreased | MNV^CW3 viral titers (MNV^CW3 [7]): decreased

From PMC11969896 (Virology Journal, 2025)
